SMILES strings stand for the structures. About 780 (0.24%) of roughly 330,000 compounds were called active. This is one part of a sample in which actives are shown more often than they occur. Unmarked numbers belong to inactive results.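 The calls were made as follows: active = activation factor of at least 2 at 20 µM; inactive = the rest.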

This assay has as its system intestinal alkaline phosphatase [Mus musculus]. The assay can be described thus: activators of mouse IAP, primary screen, biochemical, luminescence, uHTS (AID 2805). Conditions: muIAP, CDP-Star luminescence, 30 min; at 10 µM; active compounds read high; 1 = vehicle-only enzyme signal, 0 = enzyme-free wells. In short, it runs like this:
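System: Mouse IAP enzyme | Also added: CDP-Star substrate | Dosing: Compounds dispensed in DMSO | Schedule: 30 min enzyme-substrate-compound incubation at room temperature | Technique: Chemiluminescence readout | Control set: DMSO-only wells and no-enzyme negative control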
As for `O=C(CN1C(=O)NC2(CCCCC2)C1=O)N1CCN(C(=O)c2cccs2)CC1`, the activation factor was 0.968.

As for `C#CCOCCOCCOCCNc1nc(N2CCN(C(=O)Cn3cc(CCCCN)nn3)CC2)nc(N2CCN(C(=O)[C@H](CCCCN)n3cc(CCC(=O)O)nn3)CC2)n1`, the activation factor is 0.948. To `CCCSc1ccc([C@H]2N[C@@](Cc3ccccc3)(C(=O)OC)[C@H]3C(=O)N(C)C(=O)[C@@H]23)cc1` belongs 1.04; to `CCOC(=O)c1cccc(NC(=O)CN(c2ccc(C)cc2)S(=O)(=O)c2c(C)noc2C)c1`, 1.37; to `COc1ccccc1-c1nn(Cc2ccccc2)cc1C(=O)N1CCN(c2ncccn2)CC1`, 0.95. In the case of `Cc1cccc(CN2CCC(CNC(=O)Nc3ccc(F)c(Cl)c3)CC2)c1`, the activation factor was 3.26 (active). To `S=C(NCCCc1ccccc1)Nc1ccc(Br)cc1` belongs 2.09 (active); to `CCCCCCC12CCC(C(=O)O)(CC1)CC2`, 1.01; to `CC(C)c1ccc(NC(=S)NC2CC3C=CC2C3)cc1` (configuration not stated), 2.76 (active).

Consider `Cc1ccc(C)c(CN2CCC(CNC(=O)Nc3ccc(C)c(F)c3)CC2)c1`, for which the activation factor is 4.63 (active).

On to `Cc1ccc(NC(=S)Nc2ccc(F)cc2)cc1`, for which the activation factor is 1.03.

Take `CN(C)S(=O)(=O)c1cccc(NC(=O)Cc2ccsc2)c1`: the activation factor was 1.06.

Consider `Cc1c(Cl)cccc1NC(=O)NCCCN1CCCC1=O`, for which the activation factor is 1.01. Take `CN1CCN(C(CNS(=O)(=O)c2cccs2)c2cccnc2)CC1` (configuration not stated): the activation factor was 0.991.

As for `CCCN(CC1COc2ccccc2O1)C(=S)Nc1ccc(C)cc1` (configuration not stated), the activation factor was 1.14. To `C#CCOCCOCCOCCNc1nc(N2CCN(C(=O)CCCCCCCCCCNC(=O)[C@H]([C@@H](C)CC)n3cc(CCCCN=C(N)N)nn3)CC2)nc(N2CCN(C(=O)CCCCCCCCCCNC(=O)[C@H](CO)n3cc(CCCSC)nn3)CC2)n1` belongs 12.7 (active). To `O=C(NCCOc1ccccc1Cl)C(=O)Nc1ccccc1` belongs 0.98. In the case of `C/C(=N\Nc1nc2ccccc2[nH]1)c1cccs1` it was 1.07; in that of `Cc1cc(C)cc(NC(=O)NC2CCCCCCC2)c1`, 4.34 (active); in that of `Cc1ccc(CN2CCC(n3nccc3NC(=O)CCCc3ccccc3)CC2)o1`, 1.09.

Take `C/C(CC(=O)Nc1cccc(F)c1)=N\NC(=O)C(=O)NC1CCCCC1`: the activation factor was 0.807. In the case of `Cc1cccc(NC(=O)Nc2cccc(Oc3c(F)c(F)c(F)c(F)c3F)c2)c1` it was 3.37 (active); in that of `Cc1noc(C)c1S(=O)(=O)N(CC(=O)NCc1ccc(Cl)cc1)c1ccc2c(c1)OCO2`, 1.12; in that of `Cc1cc(=O)n2nc(N3CCCC(C(=O)N4CCN(C)CC4)C3)sc2n1` (configuration not stated), 0.986. Regarding `CCN(CC)c1nc(-c2ccccc2)cc(C(F)(F)F)c1C#N`, the activation factor is 0.949.

As to `COc1ccc(N(C)C(=O)C2CCN(S(=O)(=O)c3cccc4nsnc34)CC2)cc1`, the activation factor is 0.954. To `Cc1noc(C)c1S(=O)(=O)N(CC(=O)Nc1ccc2c(c1)OCCO2)c1ccc(C(C)C)cc1` belongs 2.03 (active).

On to `CC(C(=O)O)N1C(=O)c2cccc3cccc1c23` (configuration not stated), for which the activation factor was 1.02. As for `CC(CNC(=O)c1ccc(N)cc1)NC(=O)c1ccc(N)cc1` (configuration not stated), the activation factor was 1.09.

Regarding `O=C1CCC([N+](=O)[O-])C(c2ccccc2Br)N1` (configuration not stated), the activation factor was 1.03. In the case of `CS/C(=C\C(=O)c1ccco1)Nc1ccccc1Cl` it was 0.883; in that of `COc1ccc(-n2nc(C(=O)NCC(=O)N3CCN(c4ccccc4OC)CC3)c3ccccc3c2=O)c(OC)c1`, 1.03. As for `CC1(C)CC(=O)c2sc(N)nc2C1`, the activation factor is 0.979. For the compound `COc1cccc(-c2cccc(NC(=O)C3CCN(C4CCC4)CC3)c2)c1`, the activation factor was 1.01. To `CN(C)S(=O)(=O)c1cccc(NC(=S)N/N=C/C(=O)c2ccccc2)c1` belongs 0.778; to `Fc1ccccc1CNC(=S)Nc1ccc(Cl)cc1`, 2.42 (active). For the compound `Cc1cc(C)cc(NC(=S)NCCc2c[nH]c3ccccc23)c1`, the activation factor was 1.3. In the case of `Cc1cc(C(F)(F)F)nn1CC(=O)N1CCCC1` it was 1.12; in that of `O=C(OCC1O[C@@H](OC(=O)c2cc(O)c(O)c(O)c2)[C@@H](OC(=O)c2cc(O)c(O)c(O)c2)[C@@H](OC(=O)c2cc(O)c(O)c(O)c2)[C@@H]1OC(=O)c1cc(O)c(O)c(O)c1)c1cc(O)c(O)c(O)c1` (some centres not stated), 0.831; in that of `CC(=O)c1cccc(NC(=O)N2CCCC2C(=O)NCCC(C)C)c1` (configuration not stated), 0.988. Regarding `Cc1cc(Cl)nc(NC(=O)Nc2cccc(Cl)c2)n1`, the activation factor was 0.931. To `CCn1cc(CN2CCC(n3nccc3NC(=O)CCCc3ccccc3)CC2)c(C)n1` belongs 1.22; to `Cc1ccc(NC(=O)Nc2ccccc2)c(Br)c1`, 1.26. In the case of `CC(C)CNC(=S)Nc1ccc(F)cc1` it was 1.15. In the case of `COC(=O)c1cc(S(=O)(=O)NCC2CCN(Cc3ccc(Cl)cc3)CC2)cn1C` it was 1.12; in that of `C#CCOCCOCCOCCNc1nc(N2CCN(C(=O)[C@H](C(C)C)n3cc(CCO)nn3)CC2)nc(N2CCN(C(=O)[C@H]([C@@H](C)CC)n3cc(CCCN=C(N)N)nn3)CC2)n1`, 1. For the compound `CC(=O)N(CC(O)CO)c1c(I)c(C(=O)NCC(O)CO)c(I)c(C(=O)NCC(O)CO)c1I` (configuration not stated), the activation factor is 1.05. In the case of `O=C(O)c1cc(S(=O)(=O)Nc2ccc3cn[nH]c3c2)ccc1Br` it was 0.965; in that of `O=C(c1ccc(O)cc1)c1ccc(C(=O)O)c(C(=O)O)c1`, 1.01. In the case of `COC(=O)c1ccc(NC(=O)C(C)N2C(=O)c3ccccc3C2=O)cc1` (configuration not stated) it was 0.997. In the case of `O=C(NCC1COc2ccccc2O1)C1(c2ccccc2)CCCC1` (configuration not stated), the activation factor was 1. To `N#Cc1cnn2cc(CCN3CCOCC3)c(-c3ccc(F)cc3)nc12` belongs 0.899; to `Cc1ccc(C(=O)c2coc3ccc(O)c(CN(C)C)c23)cc1`, 1.09; to `S=C(NC1CCCCC1)NN1CCOCC1`, 0.975. To `Cc1cccc(NC(=S)NCc2ccc3[nH]c4c(c3c2)CCCC4)c1` belongs 2.55 (active); to `Cc1ccoc1C(=O)Nc1cccc(Oc2ccccc2)c1`, 0.9; to `COc1ccc(C(C(=O)NC2CCCC2)N(CCCO)C(=O)Cn2nnc(-c3ccc(C)o3)n2)cc1` (configuration not stated), 1.05. In the case of `COCc1cc(=O)n2[nH]c(C)c(-c3ccccc3)c2n1` it was 1.04; in that of `Cc1cc(C)cc(NC(=O)NC2CCN(CC(=O)Nc3cccc(Cl)c3C)CC2)c1`, 5.45 (active); in that of `O=C(NCc1ccc2c(c1)OCO2)C12CC3CC(CC(C3)C1)C2`, 0.999.

Consider `N#CC1=C(N)Oc2[nH]c(=S)[nH]c(=O)c2C12C(=O)Nc1ccccc12` (configuration not stated), for which the activation factor was 1.

`Cc1cccc(-c2oc3ccc(-c4ccc5c(c4)OCO5)cc3c2C#Cc2cncn2C)c1`: the activation factor was 0.937. For the compound `O=C(C1=C[C@H](c2ccc(C(F)(F)F)cc2)C[C@H](OCc2ccc(CO)cc2)O1)N1CCN(Cc2ccccc2)CC1`, the activation factor was 1.05. To `COC(=O)c1ccc(NC(=O)Nc2ccc(C)cc2)cc1` belongs 2.13 (active); to `CCOC(=O)c1sc(NC(=O)CSc2nc(O)c(Cc3ccccc3)c(=O)[nH]2)nc1C`, 0.914. In the case of `CCOC12CC(C)(C)CC(C)(CC3=C1C(=O)CC(C)(C)C3)C2` (configuration not stated) it was 1.02. On to `COc1cc(NC(=S)NCCSc2ccc(C)cc2)cc(OC)c1`, for which the activation factor was 2.86 (active). As to `COc1ccc(Cl)cc1NC(=O)NCC1CCN(Cc2ccccc2F)CC1`, the activation factor was 1.56. As to `CN(CCc1ccccn1)C(=O)c1ccc(OC2CCN(CCc3ccccc3)CC2)cc1`, the activation factor was 1.07. On to `Cc1cccc(NC(=S)Nc2ccc(Cl)c(Cl)c2)c1`, for which the activation factor is 1.16. For `S=C(NCC1COc2ccccc2O1)Nc1ccc(Br)cc1` (configuration not stated), the activation factor is 3.2 (active).

In the case of `COc1ccc(CCNC(=O)C2CCCN(Cc3nc(-c4cccc(Cl)c4)oc3C)C2)cc1OC` (configuration not stated), the activation factor is 0.883.

Turning to `CC(C)c1cc(C(N)=O)c(NC(=O)c2cccc(COc3ccc(Br)cc3)c2)s1`, the activation factor was 0.925. Consider `N#Cc1c(C(F)(F)F)cc(-c2cccs2)nc1N1CCCCC1`, for which the activation factor was 1.01. On to `C#CCOCCOCCOCCNc1nc(N2CCN(C(=O)CCCCCCCCCCNC(=O)[C@H](CCCCN)n3cc(C)nn3)CC2)nc(N2CCN(C(=O)CCCCCCCCCCNC(=O)[C@H](CO)n3cc(CCCSC)nn3)CC2)n1`, for which the activation factor was 1.29. Consider `O=C(CSc1cccc[n+]1[O-])NCCCc1ccccc1`, for which the activation factor is 1.02.

Consider `Cc1ccc(C(=O)N/C(=C\c2cn(C)c3ccccc23)C(=O)N2CCN(C)CC2)cc1`, for which the activation factor is 0.969.

Regarding `CS(=O)(=O)Nc1ccc(C(=O)N2CCCC2)cc1`, the activation factor is 0.947. For the compound `COc1cccc(C(=O)NCCSc2ccc(Br)cc2)c1`, the activation factor was 1.14. In the case of `COC(=O)c1scc(S(=O)(=O)C(C)(C)C)c1-n1cccc1`, the activation factor is 0.97. Take `CC1(C)Cc2cccc(OCC(=O)N3CCN(c4ccc([N+](=O)[O-])cc4)CC3)c2O1`: the activation factor is 0.924. `COc1c(O)cccc1-c1nnn(CCC(=O)OCC(=O)c2ccccc2)n1`: the activation factor was 0.984.

Turning to `CSCC(=O)N1CCCC(C(=O)c2cc(F)ccc2F)C1` (configuration not stated), the activation factor is 0.984. As to `Cc1cc(Nc2ccc(Br)cc2F)n2ncnc2n1`, the activation factor was 0.862.

Take `COCCCNC(=S)NCCNc1nc2cc(C)c(C)cc2cc1C#N`: the activation factor is 1.01. For `CC(NC(=O)Nc1cccc([N+](=O)[O-])c1)c1ccc2c(c1)OCO2` (configuration not stated), the activation factor is 0.95. As for `Cc1ccccc1NC(=O)COc1cccc2c1CCNC2=O`, the activation factor was 0.912.

With `Cc1ccccc1N1CCN(CCCN2C(=O)C3CCCCN3C2=O)CC1` (configuration not stated), the activation factor was 1.05. Regarding `O=C1CCC(C(=O)N2CCC(O)(c3ccccc3)CC2)CN1CCc1ccccc1` (configuration not stated), the activation factor is 0.942. In the case of `c1ccc(-c2cc3c(NCC4COc5ccccc5O4)ncnc3s2)cc1` (configuration not stated) it was 2.05 (active); in that of `COc1cc(NC(=O)NCC2CCN(Cc3ccc(C)cc3)CC2)cc(OC)c1OC`, 2.24 (active); in that of `OCCCN1c2ccccc2Nc2nnc(-c3ccccc3)cc21`, 2.5 (active). Turning to `CC(NC(=S)Nc1ccccc1)C1COc2ccccc2O1` (configuration not stated), the activation factor was 1.67.

For the compound `CCN(C[C@H]1N[C@@](CC)(C(=O)OC)[C@H]2C(=O)N(Cc3ccccc3)C(=O)[C@@H]12)S(=O)(=O)c1ccc(C(F)(F)F)cc1`, the activation factor was 1.06. To `O=C(Nc1cccc(F)c1)NC1CCCCCCC1` belongs 2.46 (active). To `O=C(NCc1ccccc1)c1ccc(S(=O)(=O)Nc2cccc(C(F)(F)F)c2)cc1` belongs 0.856.

`CC(=O)Nc1cccc(C(=O)OCN2C(=O)c3ccccc3C2=O)c1`: the activation factor was 0.892.

The values above are taken from PubChem BioAssay AID2805 (Sanford-Burnham Center for Chemical Genomics, 2010).
